# Screening results as filed in PubChem.
# MrgX1 antagonist: human MrgX1 receptor antagonism, primary screen; MRGX1-HEK293 calcium flux, Fluo-4, BAM8-22 antagonism; stronger effect = lower value; Q96LB2; B-score at 10 µM; hit rate 1.3% among 310,000;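 active = calcium-response B-score plate-corrected more than 3 library SD below zero, starting fluorescence within 5 deviations, no agonist response on first addition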;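 note: peak minus trough fluorescence over baseline after final BAM8-22 challenge near maximal dose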
# Target sequence (Q96LB2 whole entry, looked up): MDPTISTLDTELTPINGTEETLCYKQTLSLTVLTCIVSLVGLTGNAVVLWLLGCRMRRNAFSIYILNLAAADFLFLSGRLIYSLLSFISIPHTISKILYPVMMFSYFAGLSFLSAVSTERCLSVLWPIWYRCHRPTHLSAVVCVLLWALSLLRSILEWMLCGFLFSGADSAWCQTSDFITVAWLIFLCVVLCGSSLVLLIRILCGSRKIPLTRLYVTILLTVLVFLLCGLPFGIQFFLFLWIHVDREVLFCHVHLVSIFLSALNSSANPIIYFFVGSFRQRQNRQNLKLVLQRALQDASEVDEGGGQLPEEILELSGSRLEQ
# MrgX1 PAM: human MrgX1 positive allosteric modulation, primary screen; hit rate 0.63% among 310,000; B-score at 10 µM; MrgX1-HEK293, Fluo-4 calcium flux, FDSS; stronger effect = higher value;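 active = plate-corrected calcium response at least 3 library SD above typical, normal starting fluorescence, not activating the receptor alone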;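 note: compound read alongside a low EC10 to EC30 dose of BAM8-22 agonist; peak minus trough fluorescence over baseline measured at the second addition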
# RGS4 block: human RGS4 inhibition; hit rate 0.45% among 310,000; P49798; HEK293 M3R/RGS4 inducible, Fluo-4 calcium flux; stronger effect = higher value; triggered by carbachol at its EC20; B-score at 10 µM;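 active = B-score, a plate-corrected calcium signal, over three deviations above library mean, with baseline fluorescence within five deviations of library mean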;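 note: RGS4 expression induced by doxycycline in cells with stable M3 receptor; B-score is computed from the integrated fluorescence ratio over baseline after carbachol; higher B-score means a larger calcium signal and so more RGS4 inhibition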
# Target sequence (P49798 whole entry, looked up): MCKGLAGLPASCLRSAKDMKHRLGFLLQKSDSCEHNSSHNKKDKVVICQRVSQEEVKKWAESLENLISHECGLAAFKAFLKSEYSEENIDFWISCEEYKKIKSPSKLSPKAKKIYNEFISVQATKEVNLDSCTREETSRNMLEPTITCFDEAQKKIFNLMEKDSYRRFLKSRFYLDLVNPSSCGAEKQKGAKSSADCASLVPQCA
# MrgX1 agonist: human MrgX1 receptor agonism, primary screen. Q96LB2. MrgX1-HEK293 cells, Fluo-4 calcium fluorescence, agonist mode; stronger effect = higher value. hit rate 0.44% among 310,000. B-score at 10 µM;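 active = calcium response B-score plate-corrected fluorescence ratio at least 3 library SD, with starting fluorescence B-score inside 5 SD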
#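 Material: MrgX1-expressing HEK293 cells / Dosing: compound as first of three additions / Incubation: overnight seeding, then 1 h dark dye loading / Signal: Fluo-4 NW calcium fluorescence / Evaluation: B-scored fluorescence response ratio / Benchmarks: positive and negative control wells on each plate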
# RGS4 pot: RGS4 potentiation or activation; HEK293 M3R/inducible RGS4, carbachol calcium flux Fluo4; stronger effect = lower value; B-score at 10 µM; hit rate 0.92% among 310,000; AID 463111;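 active = B-score of the integrated calcium signal more than 4 SD below the library mean, with starting fluorescence not abnormally high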;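 note: negative B-score means reduced calcium response which marks RGS4 activation or potentiation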
#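 Test system: HEK293 cells with stable M3R and inducible RGS4; also added: carbachol at ECmax as muscarinic agonist stimulus; schedule: dye loading 30 min 37 °C, buffer rest 30 min RT; technique: kinetic calcium fluorescence imaging with Fluo4-AM dye, 2 µM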
# MrgX1 ant reconf: confirmation of human MrgX1 receptor antagonists; shares compounds with MrgX1 antagonist; MrgX1-HEK293, BAM8-22 calcium flux, Fluo-4; stronger effect = lower value; remaining BAM8-22 calcium response % of control (stronger effect = lower value), % at 10 µM; hit rate 19% among 2,300; AID 602420;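 active = remaining agonist calcium response no higher than 100% minus 3 SD of agonist-only control wells, with starting fluorescence near control levels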;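 note: agonist BAM8-22 given at a near maximal EC90 to ECmax level; peak minus minimum fluorescence divided by baseline after agonist addition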
# HEK293 Ca flux: activity in parental HEK293 cells lacking MrgX1; shares compounds with MrgX1 antagonist; Fluo-4 calcium fluorescence, FDSS; fluorescence ratio F(max-min)/F0 at 10 µM; hit rate 2% among 4,000;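 active = duplicate-averaged calcium fluorescence ratio at least three times the standard deviation of buffer wells, a nonspecific response in parental cells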
# HEK293 Ca counter: counter-screen for MrgX1 allosteric activators: effect in parental HEK293 cells; shares compounds with MrgX1 antagonist; parental HEK293 calcium flux, Fluo-4 fluorescence ratio; stronger effect = higher value; fluorescence ratio F(max-min)/F0 at 10 µM; hit rate 0.4% among 4,000; AID 624114;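 active = calcium fluorescence ratio, averaged over duplicates, at least 3 SD of the buffer-well ratio, meaning a nonspecific response in receptor-free cells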;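 note: untransfected parental HEK293 lacking MrgX1 used as counterscreen for MrgX1 allosteric activators; fluorescence change taken during the second addition on a kinetic imager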
# HEK293 Ca cntr2: counter-screen for MrgX1 activators: effect in parental HEK293 cells | AID 624115 | Fluo-4 calcium fluorescence (FDSS); stronger effect = higher value | shares compounds with MrgX1 antagonist | fluorescence ratio F(max-min)/F0 at 10 µM | hit rate 8.7% among 4,000;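 active = calcium fluorescence ratio at least three times the spread of buffer wells, meaning a non-specific response in parental cells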
# Active calls of the source: *; i = inactive; x = no result shown. An excerpt weighted towards active compounds, which were near 3.5% of everything screened.
SMILES,MrgX1 antagonist,MrgX1 PAM,RGS4 block,MrgX1 agonist,RGS4 pot,MrgX1 ant reconf,HEK293 Ca flux,HEK293 Ca counter,HEK293 Ca cntr2
CCC(C)n1nnc2c(=O)oc3ccccc3c21 (configuration not stated),-6.47*,i,i,i,i,i,i,i,i
CC(=O)NCCn1c(SCC(=O)NCC2CCCO2)nc2ccccc2c1=O (configuration not stated),i,i,i,i,i,x,x,x,x
CCn1c(=NC(=O)CN2C(=O)CCC2=O)sc2c(OC)ccc(OC)c21,-8.23*,i,i,i,i,i,i,i,i
CCOC(=O)C1=C(CC)Nc2ccccc2N=C1NC(=O)c1ccc(S(=O)(=O)N2CCCC2)cc1,i,i,i,i,i,x,x,x,x
CCOC(=O)C1CCCN(C(=O)c2ccc(OCC)cc2)C1 (configuration not stated),i,i,i,i,i,x,x,x,x
O=C(NCC1CCCN1S(=O)(=O)c1cccs1)c1ccc(Cl)cc1 (configuration not stated),-5.65*,i,i,i,i,i,i,i,i
c1ccn2c(Cc3nnc4ccccn34)nnc2c1,-5.54*,i,i,i,i,i,i,i,i
CC1CCCN(C(=O)c2cn(-c3ccccc3)nc2-c2cccnc2)C1 (configuration not stated),-6.83*,i,i,i,i,i,i,i,i
CCOC(=O)C1=C(COC(=O)C2CC(=O)N(c3ccc(C)cc3)C2)NC(=O)NC1C (configuration not stated),-5.77*,i,i,i,i,i,i,i,i
Cn1cnnc1SCC(=O)NCc1cccc(C(F)(F)F)c1,-6.48*,i,i,i,i,i,i,i,i
COc1cc(NC(=O)COc2cc(O)c3c(c2)OC(C)(C)CC3=O)cc(OC)c1OC,-4.96*,i,i,i,i,50.7%*,i,i,i
CN(C)CCCNc1ncnc2oc(-c3ccccc3)c(-c3ccccc3)c12,i,i,i,i,i,x,x,x,x
COc1ccc(/C=C/C(=O)Oc2cccc(/C=N/NC(=O)c3cccc(F)c3)c2)cc1,i,i,i,i,i,x,x,x,x
COc1ccc(S(=O)(=O)N2CCCC2C(=O)Nc2ccc(C(C)=O)cc2)cc1 (configuration not stated),i,i,i,i,i,x,x,x,x
O=C1C2CCCN2C(c2ccc(Br)cc2)N1c1ccc(F)cc1 (configuration not stated),-5.71*,i,i,i,i,i,i,i,i
O=C(c1cn(CC(=O)N2CCCCC2)c2ccccc12)C1CC1,-4.97*,i,i,i,i,i,i,i,i
O=C(Cc1n[nH]c(=O)c2ccccc12)NC(c1ccccc1)c1ccccc1,i,i,i,i,i,x,x,x,x
COc1ccccc1NC(=O)NCCN1C(=O)C2C3C=CC(C3)C2C1=O (configuration not stated),-7.56*,i,i,i,i,i,i,i,i
Cc1cccc2cc3c(N)c(C(=O)N4CCOCC4)sc3nc12,-5.14*,i,i,i,i,i,i,i,48.3*
O=C(Oc1ccc(Cl)c2cccnc12)N1CCCCC1,-5.46*,i,i,i,i,i,i,i,i
O=C(OCC(=O)N1CCc2ccccc21)c1cncc(Br)c1,i,i,i,i,i,x,x,x,x
COCCn1c(SCc2cccc(F)c2)nc2cc(C(=O)OC)ccc2c1=O,i,i,i,i,i,x,x,x,x
